Consider 8 compounds from ChEMBL document CHEMBL4265950, “Discovery of furyl/thienyl β-carboline derivatives as potent and selective PDE5 inhibitors with excellent vasorelaxant effect” (Eur J Med Chem, 2018).

The target in data set [1] is T1, cGMP-specific 3',5'-cyclic phosphodiesterase (Homo sapiens, UniProt O76074). Kind of data set: Inhibition of PDE5 (unknown origin).
For data set [2], the species on record is Homo sapiens. Kind of data set: Selectivity ratio of IC50 for PDE6 (unknown origin) to IC50 for PDE5 (unknown origin).
The species entered for data set [3] is Homo sapiens. As to the kind of experiment: Selectivity ratio of Ki for PDE6 (unknown origin) to Ki for PDE5 (unknown origin).
Data set [4] has as its target T1, cGMP-specific 3',5'-cyclic phosphodiesterase. As to the kind of experiment: Inhibition of full length recombinant human N-terminal GST-tagged PDE5A1 expressed in baculovirus infected sf9 cells using FAM-cyclic-3',5-GMP as substrate after 1 hr by fluorescence polarization assay.
The target is the same in data set [5]. Kind of data set: Inhibition of full length recombinant human N-terminal GST-tagged PDE5A1 expressed in baculovirus infected sf9 cells at 100 nM using FAM-cyclic-3',5-GMP as substrate after 1 hr by fluorescence polarization assay relative to control. Put shortly:
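Single-point test at 100 nM, reported as percent inhibition. Human PDE5 at 15 ng/mL with 100 nM FAM-cGMP in MOPS pH 7.5 buffer (MgCl2, EDTA, BSA, DTT), 1% DMSO final, 60 min at 25 °C. Binding agent added for 1 h, then fluorescence polarization read at […] nm.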

For data set [6], the target named is Dual specificity calcium/calmodulin-dependent 3',5'-cyclic nucleotide phosphodiesterase 1A (Homo sapiens, UniProt P54750). As to the kind of experiment: Inhibition of full length recombinant human N-terminal GST-tagged PDE1A expressed in baculovirus infected sf9 cells using FAM-cyclic-3',5-AMP as substrate after 1 hr by fluorescence polarization assay. Put shortly: (§1)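 Fluorescence polarization assay run at 25 °C for 60 min in 40 mM MOPS pH 7.5, 0.5 mM EDTA, 15 mM MgCl2, 0.15 mg/mL BSA, 1 mM DTT, 0.05% ProClin 200. Contained 15 ng/mL PDE isoform and 100 nM FAM-cGMP or FAM-cAMP according to isoform, with 1% DMSO final. Binding agent added for 1 h at 25 °C; read at […] nm. IC50 from normalized nonlinear dose-response fit.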

For data set [7], the target named is cGMP-dependent 3',5'-cyclic phosphodiesterase (Homo sapiens, UniProt O00408). Kind of data set: Inhibition of recombinant human N-terminal FLAG-tagged PDE2A (2 to 941 residues) expressed in baculovirus infected sf9 cells using FAM-cyclic-3',5-AMP as substrate after 1 hr by fluorescence polarization assay. Put shortly:
as §1

For data set [8], the target named is cGMP-inhibited 3',5'-cyclic phosphodiesterase 3B (Homo sapiens, UniProt Q13370). Kind of data set: Inhibition of recombinant human N-terminal GST-tagged PDE3B (592 to end residues) expressed in baculovirus infected sf9 cells using FAM-cyclic-3',5-AMP as substrate after 1 hr by fluorescence polarization assay. The method, boiled down:
as §1

Data set [9] deals with 3',5'-cyclic-AMP phosphodiesterase 4A (Homo sapiens, UniProt P27815). As to the kind of experiment: Inhibition of full length recombinant human N-terminal GST-tagged PDE4A1A expressed in baculovirus infected sf9 cells using FAM-cyclic-3',5-AMP as substrate after 1 hr by fluorescence polarization assay.
Data set [10] addresses Cone cGMP-specific 3',5'-cyclic phosphodiesterase subunit alpha' (Homo sapiens, UniProt P51160). As to the kind of experiment: Inhibition of full length recombinant human N-terminal GST-tagged PDE6C expressed in baculovirus infected sf9 cells using […] as substrate after 1 hr by fluorescence polarization assay.
Data set [11] is filed under the species Homo sapiens. As to the kind of experiment: Selectivity index, ratio of IC50 for inhibition of full length recombinant human N-terminal GST-tagged PDE6C expressed in baculovirus infected sf9 cells to IC50 for inhibition of full length recombinant human N-terminal GST-tagged PDE5A1 expressed in baculovirus infected sf9 cells.
For data set [12], the target named is Dual 3',5'-cyclic-AMP and -GMP phosphodiesterase 11A (Homo sapiens, UniProt Q9HCR9). As to the kind of experiment: Inhibition of full length recombinant human N-terminal GST-tagged PDE11A4 expressed in baculovirus infected sf9 cells using FAM-cyclic-3',5-AMP as substrate after 1 hr by fluorescence polarization assay.
In data set [13] the target is High affinity 3',5'-cyclic-AMP phosphodiesterase 7A (Homo sapiens, UniProt Q13946). Kind of data set: Inhibition of recombinant human N-terminal GST-tagged PDE7A (122 to end residues) expressed in baculovirus infected sf9 cells using FAM-cyclic-3',5-AMP as substrate after 1 hr by fluorescence polarization assay. The method, boiled down: as §1
Data set [14] has as its target High affinity cAMP-specific and IBMX-insensitive 3',5'-cyclic phosphodiesterase 8A (Homo sapiens, UniProt O60658). Kind of data set: Inhibition of full length recombinant human N-terminal GST-tagged PDE8A1 expressed in baculovirus infected sf9 cells using FAM-cyclic-3',5-AMP as substrate after 1 hr by fluorescence polarization assay. Put shortly:
as §1

Data set [15] addresses High affinity cGMP-specific 3',5'-cyclic phosphodiesterase 9A (Homo sapiens, UniProt O76083). Kind of data set: Inhibition of full length recombinant human N-terminal GST-tagged PDE9A2 expressed in baculovirus infected sf9 cells using […] as substrate after 1 hr by fluorescence polarization assay. The method, boiled down: as §1
The target in data set [16] is cAMP and cAMP-inhibited cGMP 3',5'-cyclic phosphodiesterase 10A (Homo sapiens, UniProt Q9Y233). As to the kind of experiment: Inhibition of recombinant human N-terminal GST-tagged PDE10A1 (2 to 789 residues) expressed in baculovirus infected sf9 cells using FAM-cyclic-3',5-AMP as substrate after 1 hr by fluorescence polarization assay. The method, boiled down:
as §1

For data set [17], the species on record is Homo sapiens. Kind of data set: Selectivity index, ratio of IC50 for inhibition of full length recombinant human N-terminal GST-tagged PDE11A4 expressed in baculovirus infected sf9 cells to IC50 for inhibition of full length recombinant human N-terminal GST-tagged PDE5A1 expressed in baculovirus infected sf9 cells.
The species entered for data set [18] is Homo sapiens. As to the kind of experiment: Selectivity index, ratio of IC50 for inhibition of recombinant human N-terminal GST-tagged PDE7A (122 to end residues) expressed in baculovirus infected sf9 cells to IC50 for inhibition of full length recombinant human N-terminal GST-tagged PDE5A1 expressed in baculovirus infected sf9 cells.
Data set [19] is filed under the species Homo sapiens. As to the kind of experiment: Selectivity index, ratio of IC50 for inhibition of full length recombinant human N-terminal GST-tagged PDE8A1 expressed in baculovirus infected sf9 cells to IC50 for inhibition of full length recombinant human N-terminal GST-tagged PDE5A1 expressed in baculovirus infected sf9 cells.
For data set [20], the species on record is Homo sapiens. As to the kind of experiment: Selectivity index, ratio of IC50 for inhibition of full length recombinant human N-terminal GST-tagged PDE9A2 expressed in baculovirus infected sf9 cells to IC50 for inhibition of full length recombinant human N-terminal GST-tagged PDE5A1 expressed in baculovirus infected sf9 cells.
The species entered for data set [21] is Homo sapiens. Kind of data set: Selectivity index, ratio of IC50 for inhibition of recombinant human N-terminal GST-tagged PDE10A1 (2 to 789 residues) expressed in baculovirus infected sf9 cells to IC50 for inhibition of full length recombinant human N-terminal GST-tagged PDE5A1 expressed in baculovirus infected sf9 cells.
The nature of data set [22]: Stability of the compound in PDE5 enzyme assay condition at 100 uM by HPLC analysis. Type of data set: ADME.
Data set [23] addresses cGMP-specific 3',5'-cyclic phosphodiesterase (Rattus norvegicus) (UniProt O54735). As to the kind of experiment: (§2) Inhibition of PDE5 in Wistar rat mesentric arteries assessed as inhibition of phenylephrine-induced contraction by measuring increase in acetylcholine-induced vasorelaxation by pressure myographic method. The method, boiled down: (§3)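 Third-order rat mesenteric arteries (110–150 µm), 3–4 mm unbranched segments, cannulated in PSS (pH 7.4, 95% O2/5% CO2). Equilibrated 35 min while pressure was stepped 10→60 mmHg. Checked with 120 mM KCl and acetylcholine, then constricted with 20 µM phenylephrine (norepinephrine in text) and given compounds cumulatively. Ca²⁺-free PSS set maximal dilation. Outer diameter recorded as % relaxation; EC50 from normalized nonlinear fit.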

Data set [24] deals with cGMP-specific 3',5'-cyclic phosphodiesterase (Rattus norvegicus, UniProt O54735). The data set is described as §2. Put shortly: as §3

cAMP and cAMP-inhibited cGMP 3',5'-cyclic phosphodiesterase 10A, sequence (Q9Y233 whole entry, the tested form may be a part): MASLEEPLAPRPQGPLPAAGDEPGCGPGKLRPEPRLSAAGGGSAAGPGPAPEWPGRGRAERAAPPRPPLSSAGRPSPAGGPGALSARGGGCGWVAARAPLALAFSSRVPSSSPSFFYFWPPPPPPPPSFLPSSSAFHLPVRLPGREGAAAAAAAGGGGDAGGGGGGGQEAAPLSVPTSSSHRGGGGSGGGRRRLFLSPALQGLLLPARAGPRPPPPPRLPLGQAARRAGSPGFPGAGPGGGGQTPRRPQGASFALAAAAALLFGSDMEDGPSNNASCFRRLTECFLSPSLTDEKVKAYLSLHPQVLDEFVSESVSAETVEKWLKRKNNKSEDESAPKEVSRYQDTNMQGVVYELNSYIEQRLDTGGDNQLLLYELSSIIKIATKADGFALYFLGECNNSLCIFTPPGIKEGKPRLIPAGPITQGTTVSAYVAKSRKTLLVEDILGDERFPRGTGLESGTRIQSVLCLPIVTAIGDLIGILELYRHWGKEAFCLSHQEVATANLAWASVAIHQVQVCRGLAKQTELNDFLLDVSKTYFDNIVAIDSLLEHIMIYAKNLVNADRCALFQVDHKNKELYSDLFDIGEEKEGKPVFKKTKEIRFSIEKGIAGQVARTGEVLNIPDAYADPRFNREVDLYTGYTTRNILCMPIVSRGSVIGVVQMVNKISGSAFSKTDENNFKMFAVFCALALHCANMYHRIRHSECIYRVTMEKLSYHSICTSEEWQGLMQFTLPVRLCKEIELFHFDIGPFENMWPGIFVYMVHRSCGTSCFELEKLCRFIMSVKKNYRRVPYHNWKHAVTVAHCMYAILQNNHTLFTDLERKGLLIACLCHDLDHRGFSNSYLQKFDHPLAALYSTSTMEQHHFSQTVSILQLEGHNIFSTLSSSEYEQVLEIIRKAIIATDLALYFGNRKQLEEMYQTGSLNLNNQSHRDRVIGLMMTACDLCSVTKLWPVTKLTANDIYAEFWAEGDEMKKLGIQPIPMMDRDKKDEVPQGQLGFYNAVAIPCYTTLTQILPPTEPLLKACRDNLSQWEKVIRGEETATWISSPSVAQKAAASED
Cone cGMP-specific 3',5'-cyclic phosphodiesterase subunit alpha', sequence (P51160 whole entry): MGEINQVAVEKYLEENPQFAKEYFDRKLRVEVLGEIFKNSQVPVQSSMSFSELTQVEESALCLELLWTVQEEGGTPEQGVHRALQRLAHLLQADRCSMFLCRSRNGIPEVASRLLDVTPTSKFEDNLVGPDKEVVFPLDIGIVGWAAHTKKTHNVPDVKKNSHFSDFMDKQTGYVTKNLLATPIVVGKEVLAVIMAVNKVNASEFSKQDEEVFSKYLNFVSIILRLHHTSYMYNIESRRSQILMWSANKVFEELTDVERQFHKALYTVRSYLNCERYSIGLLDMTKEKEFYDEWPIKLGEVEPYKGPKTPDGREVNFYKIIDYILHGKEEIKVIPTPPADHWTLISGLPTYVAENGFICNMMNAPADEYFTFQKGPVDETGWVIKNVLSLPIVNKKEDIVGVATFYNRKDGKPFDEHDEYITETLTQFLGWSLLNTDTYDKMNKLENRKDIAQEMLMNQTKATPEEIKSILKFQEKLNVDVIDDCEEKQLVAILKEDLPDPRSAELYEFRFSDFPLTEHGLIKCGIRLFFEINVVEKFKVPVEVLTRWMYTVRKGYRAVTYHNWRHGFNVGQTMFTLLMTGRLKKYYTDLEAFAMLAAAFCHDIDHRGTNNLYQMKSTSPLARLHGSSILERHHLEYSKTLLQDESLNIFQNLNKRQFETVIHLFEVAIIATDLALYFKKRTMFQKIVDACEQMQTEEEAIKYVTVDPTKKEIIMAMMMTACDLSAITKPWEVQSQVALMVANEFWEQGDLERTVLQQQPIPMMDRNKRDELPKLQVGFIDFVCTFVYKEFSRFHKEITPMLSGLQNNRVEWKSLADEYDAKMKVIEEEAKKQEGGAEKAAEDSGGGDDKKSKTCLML
cGMP-dependent 3',5'-cyclic phosphodiesterase, sequence (O00408 whole entry, the tested form may be a part): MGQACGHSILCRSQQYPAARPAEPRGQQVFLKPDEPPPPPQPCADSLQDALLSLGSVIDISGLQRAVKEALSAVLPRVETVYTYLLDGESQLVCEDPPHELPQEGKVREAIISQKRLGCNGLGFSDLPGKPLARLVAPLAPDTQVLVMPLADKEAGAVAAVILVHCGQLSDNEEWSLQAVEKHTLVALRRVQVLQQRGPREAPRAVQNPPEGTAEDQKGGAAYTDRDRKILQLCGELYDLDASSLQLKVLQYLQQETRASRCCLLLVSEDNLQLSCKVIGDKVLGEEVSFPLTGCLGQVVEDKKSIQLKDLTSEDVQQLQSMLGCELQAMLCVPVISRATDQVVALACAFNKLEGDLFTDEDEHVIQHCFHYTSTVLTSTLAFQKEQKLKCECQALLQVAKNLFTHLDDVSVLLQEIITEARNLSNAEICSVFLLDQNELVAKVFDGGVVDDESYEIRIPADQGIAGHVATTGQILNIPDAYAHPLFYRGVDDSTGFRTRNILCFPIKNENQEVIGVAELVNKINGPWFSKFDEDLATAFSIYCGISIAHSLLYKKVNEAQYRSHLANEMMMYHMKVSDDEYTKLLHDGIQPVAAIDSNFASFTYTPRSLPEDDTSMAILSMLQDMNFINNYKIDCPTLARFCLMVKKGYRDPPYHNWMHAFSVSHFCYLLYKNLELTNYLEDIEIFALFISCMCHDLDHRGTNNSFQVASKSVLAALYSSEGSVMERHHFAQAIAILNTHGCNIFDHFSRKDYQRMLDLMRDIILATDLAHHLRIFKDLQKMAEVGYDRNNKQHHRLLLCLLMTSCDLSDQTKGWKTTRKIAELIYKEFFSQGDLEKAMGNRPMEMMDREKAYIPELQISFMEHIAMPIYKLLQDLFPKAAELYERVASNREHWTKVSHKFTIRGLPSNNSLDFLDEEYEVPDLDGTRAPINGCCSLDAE
cGMP-inhibited 3',5'-cyclic phosphodiesterase 3B, sequence (Q13370 whole entry): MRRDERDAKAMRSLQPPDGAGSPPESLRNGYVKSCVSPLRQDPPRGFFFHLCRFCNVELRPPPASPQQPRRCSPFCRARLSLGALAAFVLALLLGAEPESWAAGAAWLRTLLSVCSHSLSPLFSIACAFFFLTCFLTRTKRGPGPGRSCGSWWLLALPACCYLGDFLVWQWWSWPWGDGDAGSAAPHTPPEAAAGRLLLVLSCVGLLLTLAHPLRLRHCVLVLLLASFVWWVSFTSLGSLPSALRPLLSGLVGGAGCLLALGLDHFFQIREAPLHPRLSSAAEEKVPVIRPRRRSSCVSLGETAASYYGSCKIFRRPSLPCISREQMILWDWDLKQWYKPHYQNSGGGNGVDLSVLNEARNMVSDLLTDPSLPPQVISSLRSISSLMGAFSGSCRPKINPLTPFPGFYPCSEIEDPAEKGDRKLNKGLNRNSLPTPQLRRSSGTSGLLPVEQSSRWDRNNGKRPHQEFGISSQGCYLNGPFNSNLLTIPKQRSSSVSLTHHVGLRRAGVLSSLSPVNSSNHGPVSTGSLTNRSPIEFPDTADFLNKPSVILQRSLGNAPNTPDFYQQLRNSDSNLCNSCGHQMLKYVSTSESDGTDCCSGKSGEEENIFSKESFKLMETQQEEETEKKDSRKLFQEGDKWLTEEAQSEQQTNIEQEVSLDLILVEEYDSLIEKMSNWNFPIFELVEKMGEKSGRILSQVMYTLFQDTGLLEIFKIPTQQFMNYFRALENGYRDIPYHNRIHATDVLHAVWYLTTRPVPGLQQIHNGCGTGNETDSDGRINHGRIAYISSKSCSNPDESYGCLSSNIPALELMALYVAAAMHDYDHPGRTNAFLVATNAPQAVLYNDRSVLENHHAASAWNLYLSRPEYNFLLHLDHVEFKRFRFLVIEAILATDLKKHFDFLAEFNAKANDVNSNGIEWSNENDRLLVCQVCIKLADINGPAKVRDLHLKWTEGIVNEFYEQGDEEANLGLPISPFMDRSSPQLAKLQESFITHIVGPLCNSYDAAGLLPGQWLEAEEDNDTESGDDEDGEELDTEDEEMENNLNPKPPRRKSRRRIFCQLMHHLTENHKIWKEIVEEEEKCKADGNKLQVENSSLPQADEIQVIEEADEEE
High affinity cGMP-specific 3',5'-cyclic phosphodiesterase 9A, sequence (O76083 whole entry, the tested form may be a part): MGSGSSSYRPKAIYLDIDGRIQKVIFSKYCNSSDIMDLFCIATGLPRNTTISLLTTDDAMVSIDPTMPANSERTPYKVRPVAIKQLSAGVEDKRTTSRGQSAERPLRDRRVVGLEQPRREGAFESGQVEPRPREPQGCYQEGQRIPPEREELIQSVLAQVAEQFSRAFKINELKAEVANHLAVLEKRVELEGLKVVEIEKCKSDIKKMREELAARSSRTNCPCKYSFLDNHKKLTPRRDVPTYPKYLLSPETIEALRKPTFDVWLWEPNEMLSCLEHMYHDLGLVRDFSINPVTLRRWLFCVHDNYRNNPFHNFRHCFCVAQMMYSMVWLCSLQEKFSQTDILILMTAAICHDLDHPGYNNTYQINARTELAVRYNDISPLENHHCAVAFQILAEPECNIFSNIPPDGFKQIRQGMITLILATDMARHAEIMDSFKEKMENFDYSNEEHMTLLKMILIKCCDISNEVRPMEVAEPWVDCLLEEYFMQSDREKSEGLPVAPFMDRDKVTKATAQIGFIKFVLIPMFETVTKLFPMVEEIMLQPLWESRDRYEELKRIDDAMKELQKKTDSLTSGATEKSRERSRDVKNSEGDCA
Dual specificity calcium/calmodulin-dependent 3',5'-cyclic nucleotide phosphodiesterase 1A, sequence (P54750 whole entry, canonical isoform): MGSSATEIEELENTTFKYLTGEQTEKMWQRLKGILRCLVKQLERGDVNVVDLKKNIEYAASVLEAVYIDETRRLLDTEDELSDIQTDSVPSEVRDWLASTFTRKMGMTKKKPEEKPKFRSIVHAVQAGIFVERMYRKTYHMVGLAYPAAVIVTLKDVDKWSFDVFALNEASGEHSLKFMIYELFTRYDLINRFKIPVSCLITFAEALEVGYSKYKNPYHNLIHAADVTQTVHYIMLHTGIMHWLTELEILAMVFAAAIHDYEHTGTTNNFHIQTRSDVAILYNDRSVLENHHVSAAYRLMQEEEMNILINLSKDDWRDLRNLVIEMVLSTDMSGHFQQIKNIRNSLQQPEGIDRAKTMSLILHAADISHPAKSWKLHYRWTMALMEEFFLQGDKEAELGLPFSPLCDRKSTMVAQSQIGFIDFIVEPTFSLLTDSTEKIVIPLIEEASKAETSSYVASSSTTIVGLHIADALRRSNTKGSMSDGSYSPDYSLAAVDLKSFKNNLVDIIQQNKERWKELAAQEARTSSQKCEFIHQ

On to `CCc1ccc(C2c3[nH]c4ccccc4c(=O)c3CN2c2ncc(-c3ccccn3)cn2)o1` (centres undefined), for which inhibition in [1] was half-maximal at 0.53 nM (IC50). Moreover, the Ratio IC50 in the data set filed under Homo sapiens [2] was 4.
For the compound `CN1CCN(C(=O)c2ccc(-c3ccc(C(=O)N4CCc5c([nH]c6ccccc56)C4c4ccc5c(c4)OCO5)o3)cc2)CC1` (racemic), the Ki in data set [1] stood at 8 nM. In addition, the Ratio Ki in the data set filed under Homo sapiens [3] worked out at 187.
For the compound `CCc1ccc([C@@H]2c3[nH]c4ccccc4c3C[C@H]3C(=O)N(CC)C(=O)N23)o1`, the 50% inhibitory concentration (IC50) is 2.92 nM in [4]; > 20000 nM in data set [6]; > 20000 nM in data set [7]; > 20000 nM in data set [8]; > 10000 nM in data set [9]; 127 nM in [10]. The IC50 in data set [12] is > 1000 nM; in data set [13], > 3000 nM; in [14], > 3000 nM; in [15], > 3000 nM; in data set [16], > 3000 nM. In addition, in data set [5], the inhibition is 99.5%. In addition, the Ratio IC50 is 43 in the data set listed under Homo sapiens [11]; > 342 in the data set listed under Homo sapiens [17]; > 1000 in the data set listed under Homo sapiens [18]; > 1000 in the data set filed under Homo sapiens [19]; > 1000 in the data set filed under Homo sapiens [20]; > 1000 in the data set filed under Homo sapiens [21]. In addition, in data set [22], the Stability result is on record as “Stable”. The percent relaxation entry in data set [23] was “Dose-dependent effect”. For the same compound, the half-maximal effective concentration (EC50) in data set [24] amounted to 63 nM.
Take `CN1CC(=O)N2[C@H](c3ccc4c(c3)OCO4)c3[nH]c4ccccc4c3C[C@@H]2C1=O`: the 50% inhibitory concentration (IC50) in data set [6], in data set [7], in data set [8], in [13], in data set [14] and in data set [15] was > 10000 nM each time. Also, the half-inhibitory concentration (IC50) in data set [16] was > 10000 nM. Further, in [24], the EC50 was 78 nM.
Regarding `COc1ccc(CNc2nc(N3CCC[C@H]3CO)ncc2C(=O)NCc2ncccn2)cc1Cl`, in the data set listed under Homo sapiens [3], the Ratio Ki stood at 1000.
With `CCc1ccc(C2c3[nH]c4ccccc4c(=O)c3CN2c2ncc(-c3ccccn3)cn2)s1` (centres undefined), the Ratio IC50 in the data set listed under Homo sapiens [2] was found to be 8.
For the compound `CCc1ccc([C@@H]2c3[nH]c4ccccc4c3C[C@@H]3C(=O)N(C)CC(=O)N23)s1`, the IC50 in data set [4] is 3.87 nM; in data set [6], > 20000 nM; in data set [7], > 20000 nM; in data set [8], > 20000 nM; in data set [9], > 10000 nM; in data set [10], > 1000 nM. Besides, the IC50 in data set [12] was 272 nM; in [13], > 4000 nM; in data set [14] it was > 4000 nM; in data set [15], > 4000 nM; in [16], > 4000 nM. In data set [5], the inhibition is 97.8%. In addition, the Ratio IC50 in the data set listed under Homo sapiens [11] was > 258; in the data set filed under Homo sapiens [17], 70; in the data set listed under Homo sapiens [18] it was > 1000; in the data set filed under Homo sapiens [19] it was > 1000; in the data set filed under Homo sapiens [20] it was > 1000; in the data set filed under Homo sapiens [21], > 1000. In addition, the Stability entry in data set [22] was “Stable”. The percent relaxation result in data set [23] was “Dose-dependent effect”. Further, the EC50 in data set [24] amounted to 30 nM.
`CCc1ccc([C@@H]2c3[nH]c4ccccc4c3C[C@@H]3C(=O)N(C)CC(=O)N23)o1`: the IC50 in [4] was 12.7 nM; in data set [6] it was > 20000 nM; in data set [7] it was > 20000 nM; in data set [8] it was > 20000 nM; in [9], > 10000 nM; in data set [10], > 1000 nM. Besides, the half-inhibitory concentration (IC50) in data set [12] came out at 119 nM. For the same compound, the inhibition in data set [5] worked out at 98.4%. Also, the Ratio IC50 was > 79 in the data set filed under Homo sapiens [11] and 9 in the data set filed under Homo sapiens [17]. In data set [22], the Stability entry is given as “Stable”. In addition, the percent relaxation entry in data set [23] was “Dose-dependent effect”. Further, in [24], the concentration giving a half-maximal response (EC50) stood at 725 nM.
